JNK3 inh: inhibitors of human JNK3 kinase; inhibition, % at 8 µM; 60,000 compounds, 0.61% hits; purified JNK3 kinase activity, HTS; AID 746; P53779; in the data active means inhibition above about 17%
Ec RNAP inh: inhibitors of Escherichia coli RNA polymerase. P0A8V2. E. coli RNA polymerase, fluorescence transcription assay. inhibition, %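 (tested at 10 µM)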. 62,000 compounds, 0.2% hits; in the data active means inhibition above about 20%
SF1 activator: SF-1 (human) activation; AID 522; Q13285; 65,000 compounds, 1.9% hits; activation, % at 10 µM; CHO-K1 Gal4-SF-1 LBD luciferase reporter; % increase over DMSO SF-1-specific signal;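 active means activation above the mean activation of all tested compounds plus 3 SD, cut at about 50% in these data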
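Material: Transient Gal4-SF-1 LBD reporter, CHO-K1 | Input: 4,000 cells/well | Dosing: One dose, 10 µM compound, 1% DMSO | Incubation: 20 h compound treatment, 37 °C | Detection: SteadyLite luciferase luminescence | Evaluation: Percent activation relative to DMSO median and mock-transfected background | Benchmarks: DMSO-treated SF-1-transfected cells as negative, DMSO-treated mock-transfected cells lacking SF-1 as background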
RORa activator: RORA (human) activation. CHO-K1 Gal4-RORA LBD luciferase reporter, luminescence; percent increase over mock-subtracted basal signal. activation, % at 10 µM. P35398. 65,000 compounds, 1.5% hits;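 active means activation above the mean of all tested compounds plus 3 SD, cut at about 49% in these data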
BAP1 block: human BAP1 deubiquitinase inhibition; Q92560; recombinant BAP1, Ub-AMC hydrolysis fluorescence kinetic; stronger effect = lower value; activity remaining (% of control), % at 20 µM; 72,000 compounds, 0.48% hits; AID 436;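 active means activity remaining at or below 50% of control, provided the compound also passes the data quality filters; inactive means the rest, including low values that fail the filters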
BAP1 inh confirm: confirmation of human BAP1 enzyme inhibitors | shares compounds with BAP1 block | 310 compounds, 8% hits | purified BAP1, Ub-ethyl ester hydrolysis, HPLC; stronger effect = lower value | % of control activity, % at 20 µM;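 active means percent of control activity at or below 60%; inconclusive means HPLC trace unusable from injection failure or solvent front hiding peaks; inactive means the rest, plus ubiquitin peak ratio over a set limit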
Large screens that a line does not name were inactive (follow-up assays come after a bar, where shown). Only some compounds are listed: those with a hit (about 3.2% of all), similar ones and a draw of the others.

CCOc1ccccc1OCCn1nnc2ccccc21	BAP1 block 39 | BAP1 inh confirm inactive
CC(=NCCN1CCOCC1)C1=C(O)c2ccccc2C1=O	none
Cn1c(NCc2ccccc2Cl)nc2ccccc21	RORa activator 50
COc1ccc(OC)c2c1CC(C)(C)NC2=O	none
O=C(C1COc2ccccc2O1)N1CCc2ccccc21 (stereo not drawn)	SF1 activator 54.0
O=C(Nc1nc2ccccc2s1)c1ccc(Cl)s1	SF1 activator 98
CC(=O)C1=C(C)NC(SCC(=O)c2cc(Cl)ccc2Cl)=C(C#N)C1c1ccco1 (stereo not drawn)	BAP1 block 49 | BAP1 inh confirm inactive
Cc1ccc2oc(-c3cccc(NC(=O)C4CCCO4)c3)nc2c1 (stereo not drawn)	none (not shown: BAP1 block)
CCC1CCCCN1C(=O)CSc1nnc(-c2ccc3c(c2)OCCO3)o1 (stereo not drawn)	none
CC(C)C(=O)Nc1nc2c(ncn2C2CC(O)C(CO)O2)c(=O)[nH]1 (stereo not drawn)	none
O=C(Nc1cccc(-c2nc3ccccc3[nH]2)c1)c1cccc(NC(=O)c2ccco2)c1	JNK3 inh 19, BAP1 block 49 | BAP1 inh confirm inactive
Cc1occc1C(=O)Nc1sc2c(c1C(N)=O)CCCCC2	SF1 activator 58.5 (not shown: BAP1 block)
O=C(NCc1ccco1)c1cc2n(n1)C(C(F)(F)F)CC(c1ccc(Cl)c(Cl)c1)N2 (stereo not drawn)	none (no result: Ec RNAP inh)
CCCCCCCCCCCCCCSCC(=O)O	BAP1 block 15.5 (no result: JNK3 inh, Ec RNAP inh, SF1 activator, RORa activator)
COC(=O)c1cc2nc(-c3ccc(OC)c(OC)c3)cc(C(F)(F)F)n2n1	BAP1 block 44 | BAP1 inh confirm inactive
CCc1nc(SCCO)c2oc3ccccc3c2n1	none
Cc1cc(NC(=O)c2ccc(COc3ccc(Cl)c(C)c3)o2)no1	BAP1 block 40 | BAP1 inh confirm inactive
CC1=C(C(=O)OC2CCCC2)C(c2ccc(N(C)C)cc2)C2=C(CC(C)(C)CC2=O)N1 (stereo not drawn)	none (no result: JNK3 inh, Ec RNAP inh, SF1 activator, RORa activator)
Cc1cc(S(=O)(=O)N2CCN(c3ccccc3C)CC2)ccc1F	BAP1 block 45 | BAP1 inh confirm inactive
COc1cc(NC(=O)C2CCCO2)c(OC)cc1NC(=O)c1ccccc1 (stereo not drawn)	none
C=CCn1cc(C(=O)NCc2ccco2)c(=O)c2cc(S(=O)(=O)N3CCCCCC3)ccc21	BAP1 block 49 | BAP1 inh confirm inactive
COc1cccc(C2=CC(c3ccc(N(C)C)cc3)n3nnnc3N2)c1 (stereo not drawn)	none
COc1ccc(CSc2nnc(C)n2N)cc1Br	none
CN1CCN(C(=O)CCCOc2ccc(Cl)cc2Cl)CC1	none
COc1ccc(N=Cc2cccc([N+](=O)[O-])c2O)cc1	none (no result: JNK3 inh, Ec RNAP inh, SF1 activator, RORa activator)
COc1ccc(OC)c2c1sc(=NC(=O)c1ccco1)n2C	BAP1 block 40 | BAP1 inh confirm inactive
Cc1ccc(CCN2CC(C(=O)NCCCN3CCCCCC3)CC2=O)cc1 (stereo not drawn)	none
NC(=O)c1c(NC(=O)Cc2cccs2)sc2c1CCC2	JNK3 inh 31.4, SF1 activator 51.2
Fc1ccc(Br)cc1C1C=C(c2cccnc2)Nc2ncnn21 (stereo not drawn)	none
CCn1cc(C(=O)NCc2ccco2)c(=O)c2cc(S(=O)(=O)N3CCCCCC3)ccc21	none
COC(=O)c1nc2n(n1)C(c1ccc(OC)c(OC)c1)C(C(=O)OC1CCCCC1)=C(C)N2 (stereo not drawn)	none (no result: JNK3 inh)
COc1ccccc1NC(=O)Cn1cnc2sc(C(=O)NCc3ccco3)c(C)c2c1=O	none (no result: JNK3 inh)
Cc1nc2cc(NCc3nc4ccccc4n3Cc3ccccc3)ccc2n1C	RORa activator 50
CCCCOc1ccc(NC2=NC3(CCCC3)N=C(N)N2)cc1	BAP1 block 50 | BAP1 inh confirm inactive
Cc1ccc2c(c1)nnn2C1CCN(CC(=O)N2CCN(c3ccc(F)cc3)CC2)CC1	none (no result: JNK3 inh)
O=C(NCCCN1CCN(c2ccccc2F)CC1)C1CCN(S(=O)(=O)N2CCOCC2)CC1	none
O=c1[nH]c(SCc2ccc(F)cc2)nc2c1cnn2-c1ccc(F)cc1	BAP1 block 48 | BAP1 inh confirm 57
COc1ccccc1CN(Cc1cc2c(C)ccc(C)c2[nH]c1=O)Cc1nnnn1Cc1ccco1	BAP1 block 41 | BAP1 inh confirm inactive
O=C(COc1ccccc1)Nc1cccc(-c2nnc(-c3ccccc3)o2)c1	BAP1 block 42
